Published values gathered from unrelated publications.
Lines come from different studies, so protocols differ.
Target: Activated CDC42 kinase 1 (TNK2, Homo sapiens, UniProt Q07912)

Compound | read-out | action | method | concentration | endpoint | value
CC(C)(C)c1cc(C=C(C#N)C#N)cc(Br)c1O | enzyme activity | inhibitor | – | 0.5 µM | remaining activity | 93.1%
Cn1cc(-c2cccc(N3CCc4c(sc5c4CC(C)(C)C5)C3=O)c2CO)cc(Nc2ccncn2)c1=O | enzyme activity | inhibitor | – | 1 µM | inhibition | 0%
Cn1cncc1[C@](O)(COc1ccc(C#N)cc1-c1ccc(OC(F)(F)F)cc1)c1ccc(C#N)cc1 | cell-free assay | – | competition with immobilised ligand | 1 µM | remaining binding | 100%
COc1ncccc1-c1cnn2ccc(N3CCN(C(=O)OC(C)C)CC3)nc12 | binding | – | competition with immobilised ligand | 1 µM | remaining binding | 94%
COc1cc(Cl)c(C(=O)N[C@@H](CN[C@H]2CC[C@@H](N)CC2)Cc2ccc(C#N)cc2)cc1-c1ccc(CN[C@H](C)c2ccc(C)cc2)o1 | enzyme activity | inhibitor | – | 1 µM | remaining activity | 107%
Nc1ncc(-c2nc(N3CCOCC3)nc(N3CCOCC3)n2)c(C(F)F)n1 | binding | – | competition with immobilised ligand | 10 µM | remaining binding | 85%
Cn1cc(-c2cc(F)cc(N3CCn4c(cc5c4CCCC5)C3=O)c2CO)cc(Nc2ccc(N3CCN(C4COC4)CC3)cn2)c1=O | enzyme activity | inhibitor | – | 0.1 µM | inhibition | 1%
COc1cc(Nc2ncc(F)c(Nc3ccc4c(n3)NC(=O)C(C)(C)O4)n2)cc(OC)c1OC | binding | – | – | 10 µM | inhibition | 99%
O=c1[nH]c2ccccc2n1C1CCN(Cc2ccc(-c3[nH]c4cc5ncnc5cc4nc3-c3ccccc3)cc2)CC1 | cell-free assay | – | – | 0.5 µM | remaining signal | 92.3%
